# Results: ChEMBL document CHEMBL2169867, “Novel β-amino acid derivatives as inhibitors of cathepsin A” (J Med Chem, 2012)
# Activity calls are given as the source filed them. No cut-off for these calls is given here.
# How the values were obtained:
# [1] = AUC (0 to infinity) in Sprague-Dawley rat heart at 10 mg/kg, po; assay type: ADME, organism-based; design: time infinity, dose 10 mg/kg, route oral
# Summary of the method: (§1)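 Male Sprague-Dawley rats; single oral 10 mg/kg in glycofurol 75 (19%)/Cremophor RH40 (6%)/water (75%). Plasma and heart sampled at eight time points over 24 h, three animals per time point, nonserial design. Heart homogenized with water (2 g per 1 g tissue). Concentrations measured by LC-MS/MS with a structurally related internal standard; AUC(0-inf) taken from plasma concentration-time curves.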
# [2] = Cmax in Sprague-Dawley rat plasma at 10 mg/kg, po; assay type: ADME, organism-based; design: dose 10 mg/kg, route oral; summary of the method: as §1
# Mus musculus [3] = assay: Cardioprotective activity against angiotensin 2-induced cardiac hypertrophy in B6.129P2-ApoE/J mouse assessed as mean arterial pressure at 100 mg/kg, po administered QD after 4 weeks (reference value: 99.03 6.82 mmHg); assay type: functional, Heart
# Rattus norvegicus [4] = assay: Antihypertensive activity in Wistar rat assessed as bradykinin-dependent diuresis at 10 mg/kg, iv administered as bolus measured as urine flow rate (reference value: 11.6 uL/min); assay type: functional
# Summary of the method: (§2)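 Anesthetized male Wistar rats prepared with urethane, carotid/jugular cannulae, continuous albumin-saline infusion and ureteral urine collection. Compound given as iv bolus at 10 mg/kg, alone or with HOE140 0.5 mg/kg iv. Urine volume measured over five successive 20 min periods; two-way ANOVA with Bonferroni post-tests, p < 0.05.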
# Mus musculus [5] = assay: Cardioprotective activity against angiotensin 2-induced cardiac hypertrophy in B6.129P2-ApoE/J mouse assessed as left ventricular end systolic pressure at 100 mg/kg, po administered QD after 4 weeks (reference value: 139.36 9.79 mmHg); assay type: functional, Heart left ventricle
# Mus musculus [6] = assay: Cardioprotective activity against angiotensin 2-induced cardiac hypertrophy in B6.129P2-ApoE/J mouse assessed as ejection fraction at 100 mg/kg, po administered QD after 4 weeks (reference value: 51.14 2.49 %); assay type: functional, Heart
# Mus musculus [7] = assay: Cardioprotective activity against angiotensin 2-induced cardiac hypertrophy in B6.129P2-ApoE/J mouse assessed as left ventricular end diastolic pressure at 100 mg/kg, po administered QD after 4 weeks (reference value: 15.49 1.95 mmHg); assay type: functional, Heart left ventricle
# Neprilysin = Neprilysin (Homo sapiens, UniProt P08473); assay: Inhibition of human recombinant NEP using Mca-RPPGFSAFK(Dnp)-OH as substrate incubated for 15 mins prior to substrate addition measured after 20 to 30 mins by fluorimetric analysis
# Neprilysin, sequence (P08473 whole entry): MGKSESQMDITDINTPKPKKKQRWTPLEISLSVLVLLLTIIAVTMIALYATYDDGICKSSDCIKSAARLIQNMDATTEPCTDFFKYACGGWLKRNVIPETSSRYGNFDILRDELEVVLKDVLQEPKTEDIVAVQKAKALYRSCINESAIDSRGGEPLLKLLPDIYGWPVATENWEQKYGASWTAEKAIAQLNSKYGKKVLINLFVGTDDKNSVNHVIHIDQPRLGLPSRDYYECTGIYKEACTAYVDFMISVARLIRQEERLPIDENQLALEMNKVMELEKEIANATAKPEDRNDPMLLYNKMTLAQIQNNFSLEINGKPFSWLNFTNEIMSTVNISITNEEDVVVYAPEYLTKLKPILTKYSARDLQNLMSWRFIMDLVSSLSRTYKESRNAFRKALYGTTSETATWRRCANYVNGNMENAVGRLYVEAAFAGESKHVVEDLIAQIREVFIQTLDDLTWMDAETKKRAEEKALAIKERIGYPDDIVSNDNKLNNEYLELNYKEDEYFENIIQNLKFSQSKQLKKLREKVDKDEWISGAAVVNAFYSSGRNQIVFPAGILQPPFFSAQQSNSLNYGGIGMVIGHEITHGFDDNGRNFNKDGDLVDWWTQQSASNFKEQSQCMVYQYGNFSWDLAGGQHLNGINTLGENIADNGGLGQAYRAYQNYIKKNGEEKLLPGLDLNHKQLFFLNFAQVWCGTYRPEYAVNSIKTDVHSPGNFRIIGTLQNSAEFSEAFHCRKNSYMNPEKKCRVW
# Summary of the method: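 Recombinant human NEP and inhibitor preincubated 15 min at room temperature in reaction buffer, then substrate added. Fluorescence read after 20-30 min at room temperature. % inhibition and IC50 calculated against internal high and low controls.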
# Mus musculus [8] = assay: Toxicity in B6.129P2-ApoE/J mouse assessed as body weight at 100 mg/kg, po administered QD after 4 weeks (reference value: 30.48 0.52 g); assay type: organism-based; design: dose 100 mg/kg, route oral; conditions: in vivo, 672 h
# Mus musculus [9] = assay: Cardioprotective activity against angiotensin 2-induced cardiac hypertrophy in B6.129P2-ApoE/J mouse assessed as left ventricular relaxation time at 100 mg/kg, po administered QD after 4 weeks (reference value: 8.73 0.41 ms); assay type: functional, Heart left ventricle
# Rattus norvegicus [10] = assay: Effect on glomerular filtration rate in Wistar rat assessed as change in creatinine excretion at 30 mg/kg, po relative to vehicle-treated control; assay type: functional, organism-based; design: dose 30 mg/kg
# Summary of the method: (§3)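 Male Wistar rats dosed po at 30 mg kg⁻¹ day⁻¹. Urine collected over 6 h before and after treatment. Bradykinin measured by commercial RIA; creatinine excretion also determined. Mean ± SEM, n = 9-10; paired t test.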
# [11] = molecular target: Cathepsin A (Homo sapiens); assay: Inhibition of cathepsin A
# [12] = AUC (0 to infinity) in Sprague-Dawley rat plasma at 10 mg/kg, po; assay type: ADME, organism-based; design: time infinity, dose 10 mg/kg, route oral; summary of the method: as §1
# Mus musculus [13] = assay: Ratio of left ventricular wet weight to body weight in B6.129P2-ApoE/J mouse at 100 mg/kg, po administered QD after 4 weeks (reference value: 5.99 0.28 mg/g); assay type: functional
# [14] = molecular target: T1, Lysosomal protective protein (Homo sapiens, UniProt P10619); assay: Inhibition of human recombinant Myc-His10-tagged cathepsin A expressed in baculovirus infected Sf9 cells using BodipyFL labeled bradykinin as substrate incubated for 15 mins prior to substrate addition measured after 15 mins by fluorimetric analysis
# T1 sequence (P10619 whole entry): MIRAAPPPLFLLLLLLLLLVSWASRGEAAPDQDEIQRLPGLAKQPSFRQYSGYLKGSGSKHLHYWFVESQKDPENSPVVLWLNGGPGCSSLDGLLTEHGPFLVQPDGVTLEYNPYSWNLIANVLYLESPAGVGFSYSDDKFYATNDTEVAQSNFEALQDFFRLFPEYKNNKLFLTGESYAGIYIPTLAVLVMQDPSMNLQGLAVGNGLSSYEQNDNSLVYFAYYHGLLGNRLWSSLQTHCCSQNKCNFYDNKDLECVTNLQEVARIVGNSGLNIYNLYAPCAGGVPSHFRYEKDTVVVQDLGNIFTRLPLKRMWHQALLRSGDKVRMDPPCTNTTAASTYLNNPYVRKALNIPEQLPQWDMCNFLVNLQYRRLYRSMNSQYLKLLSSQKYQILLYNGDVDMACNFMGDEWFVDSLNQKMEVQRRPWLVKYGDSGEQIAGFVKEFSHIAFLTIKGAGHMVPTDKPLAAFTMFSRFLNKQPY
# Mus musculus [15] = assay: Cardioprotective activity against angiotensin 2-induced cardiac hypertrophy in B6.129P2-ApoE/J mouse assessed as left ventricular wet weight at 100 mg/kg, po administered QD after 4 weeks (reference value: 182.03 […]); assay type: functional, Heart left ventricle
# [16] = Cmax in Sprague-Dawley rat heart at 10 mg/kg, po; assay type: ADME, organism-based; design: dose 10 mg/kg, route oral; summary of the method: as §1
# Rattus norvegicus [17] = assay: Antihypertensive activity in Wistar rat assessed as bradykinin-dependent diuresis at 1 mg/kg, iv administered as bolus measured as urine flow rate (reference value: 11.6 uL/min); assay type: functional
# Rattus norvegicus [18] = assay: Antihypertensive activity in Wistar rat assessed as bradykinin-dependent diuresis at 10 mg/kg, iv administered as bolus measured as urine flow rate in presence of HOE140 (reference value: 11.6 uL/min); assay type: functional; summary of the method: as §2
# Rattus norvegicus [19] = assay: Antihypertensive activity in Wistar rat assessed as increase in bradykinin level in urine at 30 mg/kg, po relative to vehicle-treated control; assay type: functional; summary of the method: as §3
# Rattus norvegicus [20] = assay: Cardioprotective activity against ventricular ischemia/reperfusion in Wistar rat assessed as duration of burst-pacing-induced atrial fibrillation at 30 mg/kg, po administered QD after 3 months (reference value: 25.00 18.09 s); assay type: functional, Cardiac atrium
# CYP3A4 = CYP3A4 (Homo sapiens, UniProt P08684); assay: Induction of CYP3A4 relative to control; assay type: ADME; conditions: human
# CYP3A4, sequence (P08684 whole entry): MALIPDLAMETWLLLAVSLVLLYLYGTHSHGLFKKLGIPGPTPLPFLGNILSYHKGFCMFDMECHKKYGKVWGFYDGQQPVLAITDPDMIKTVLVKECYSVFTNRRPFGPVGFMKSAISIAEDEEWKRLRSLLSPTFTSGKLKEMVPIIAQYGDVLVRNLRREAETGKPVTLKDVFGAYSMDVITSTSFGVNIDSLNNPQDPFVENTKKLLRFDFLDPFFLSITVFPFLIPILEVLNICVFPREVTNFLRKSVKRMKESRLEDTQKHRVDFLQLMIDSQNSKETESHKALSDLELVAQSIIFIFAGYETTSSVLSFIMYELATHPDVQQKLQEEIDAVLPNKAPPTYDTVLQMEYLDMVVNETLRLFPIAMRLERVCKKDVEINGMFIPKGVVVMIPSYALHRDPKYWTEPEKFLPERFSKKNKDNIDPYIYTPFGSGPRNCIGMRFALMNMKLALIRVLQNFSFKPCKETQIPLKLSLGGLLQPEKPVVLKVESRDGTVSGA
# Mus musculus [21] = assay: Cardioprotective activity against angiotensin 2-induced cardiac hypertrophy in B6.129P2-ApoE/J mouse assessed as heart rate at 100 mg/kg, po administered QD after 4 weeks (reference value: 403.23 7.98 bpm); assay type: functional
# [22] = Drug metabolism in rat liver microsomes; assay type: ADME, Microsome; conditions: read-out: Drug metabolism
# [23] = Lipophilicity, log D of the compound; assay type: physicochemical; conditions: octanol/water
# [24] = Genotoxicity in micronucleus
# [25] = Oral bioavailability in Sprague-Dawley rat at 10 mg/kg; assay type: ADME, organism-based; conditions: in vivo
# [26] = Drug metabolism in human liver microsomes; assay type: ADME, Microsome; conditions: read-out: Drug metabolism
# [27] = Solubility of the compound; assay type: physicochemical
# [28] = molecular target: Voltage-gated inwardly rectifying potassium channel KCNH2 (Homo sapiens, UniProt Q12809); assay: Inhibition of human ERG
# Voltage-gated inwardly rectifying potassium channel KCNH2, sequence (Q12809 whole entry): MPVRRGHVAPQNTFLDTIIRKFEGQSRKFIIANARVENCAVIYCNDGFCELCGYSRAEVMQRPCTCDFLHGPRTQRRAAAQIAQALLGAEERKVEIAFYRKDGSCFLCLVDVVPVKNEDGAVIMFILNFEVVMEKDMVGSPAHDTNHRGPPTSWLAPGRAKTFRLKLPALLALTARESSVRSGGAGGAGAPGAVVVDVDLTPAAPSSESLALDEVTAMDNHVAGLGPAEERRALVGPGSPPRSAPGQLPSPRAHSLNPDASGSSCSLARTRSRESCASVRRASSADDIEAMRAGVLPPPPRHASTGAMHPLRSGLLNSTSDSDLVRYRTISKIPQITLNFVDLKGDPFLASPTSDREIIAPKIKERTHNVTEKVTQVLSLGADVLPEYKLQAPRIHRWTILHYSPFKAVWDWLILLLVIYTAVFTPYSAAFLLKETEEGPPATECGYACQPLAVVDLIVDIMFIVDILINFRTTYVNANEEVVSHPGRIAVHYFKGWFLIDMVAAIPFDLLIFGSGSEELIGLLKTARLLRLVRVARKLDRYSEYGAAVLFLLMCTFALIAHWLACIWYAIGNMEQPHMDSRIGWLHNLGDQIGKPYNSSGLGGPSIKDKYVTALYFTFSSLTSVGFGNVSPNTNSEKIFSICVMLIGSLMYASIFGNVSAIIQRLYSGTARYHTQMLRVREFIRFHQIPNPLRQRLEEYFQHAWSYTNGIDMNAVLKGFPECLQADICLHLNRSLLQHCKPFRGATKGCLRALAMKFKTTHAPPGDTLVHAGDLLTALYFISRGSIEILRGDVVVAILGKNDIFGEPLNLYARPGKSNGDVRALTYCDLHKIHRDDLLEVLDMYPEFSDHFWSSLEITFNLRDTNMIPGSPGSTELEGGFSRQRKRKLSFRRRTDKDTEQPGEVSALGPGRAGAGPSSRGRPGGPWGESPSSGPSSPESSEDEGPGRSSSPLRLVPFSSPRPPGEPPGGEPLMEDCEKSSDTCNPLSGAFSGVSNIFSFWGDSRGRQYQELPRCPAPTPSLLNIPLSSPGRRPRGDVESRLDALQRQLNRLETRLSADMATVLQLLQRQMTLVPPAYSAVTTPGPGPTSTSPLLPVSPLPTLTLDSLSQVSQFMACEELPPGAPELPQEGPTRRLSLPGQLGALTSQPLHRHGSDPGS
# Salmonella typhimurium = assay: Genotoxicity against Salmonella typhimurium by AMES test; assay type: toxicity, organism-based; conditions: salmonella enterica subsp. enterica serovar typhimurium
smiles,measurement,setting,value
COc1cc(C(=O)N[C@@H](CC(=O)O)c2ccccc2C)nn1-c1ccccc1F,AUC(0-inf),[1],16000 ng·h/mL
same,Cmax,[2],22200 ng/mL
same,Activity,Mus musculus [3],95.88 mmHg
same,Activity,Rattus norvegicus [4],18.3 µL/min
same,Activity,Mus musculus [5],129.95 mmHg
same,Activity,Mus musculus [6],57.89%
same,Activity,Mus musculus [7],8.32 mmHg
same,IC50,Neprilysin,1900 nM
same,Activity,Mus musculus [8],29.63 g
same,Time,Mus musculus [9],7.05 ms
same,Activity,Rattus norvegicus [10],inactive
same,IC50,[11],26 nM
same,AUC(0-inf),[12],130000 ng·h/mL
same,Ratio,Mus musculus [13],4.84 mg/g
same,IC50,[14],26 nM
same,Activity,Mus musculus [15],142.69 mg
same,Cmax,[16],3720 ng/mL
same,Activity,Rattus norvegicus [17],14.3 µL/min
same,Activity,Rattus norvegicus [18],15.3 µL/min
same,fold change (FC),Rattus norvegicus [19],2
same,Time,Rattus norvegicus [20],0.69 s
same,Emax,CYP3A4,9%
same,Activity,Mus musculus [21],407.11 bpm
Cc1ccccc1[C@H](CC(=O)O)NC(=O)c1cc(=O)n(-c2ccccc2F)[nH]1,metabolised,[22],10%
same,logD,[23],-0.16
same,Activity,[24],Non-toxic
same,bioavailability,[25],< 5%
same,metabolised,[26],10%
same,inhibition,Neprilysin,Active
same,solubility,[27],> 180 µg/mL
same,Emax,CYP3A4,0%
same,IC50,[28],> 10000 nM
same,Activity,Salmonella typhimurium,Non-toxic
